According to ChEMBL document CHEMBL1132465, “Design and synthesis of thrombin inhibitors: analogues of MD-805 with reduced stereogenicity and improved potency” (J Med Chem, 1999):
“And” between values parts separate entries of the source, which are not always exact repeats. Equal entries are not always repeated. Each block holds one molecule with its values, some of them ahead of it.

Experiments:
Prothrombin [1] = molecular target: Prothrombin (Bos taurus, UniProt P00735); experiment: Inhibitory activity against bovine thrombin
Prothrombin [2] = molecular target: T1, Prothrombin (Homo sapiens, UniProt P00734); experiment: The compound was evaluated for the inhibitory activity against human thrombin
Summary of the method: (§1)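 Human thrombin (0.0625 U/mL final) in 0.05 M TRIS-HCl pH 8.4 with S-2238, started by enzyme. Absorbance slope at 405 nm was read over 30 s. A range-finding run at about 0.01–100 μM was followed by substrate at 3.125–100 μM with at least two inhibitor levels plus vehicle. DMSO was below 0.5%. Ki = [i]/(Kp/Km − 1) from double-reciprocal plots.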

[3] = The compound was evaluated for the dose to double the control plasma APTT value in the human plasma; type: functional
Summary of the method: (§2)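 Human blood was anticoagulated with one-tenth volume 3.8% trisodium citrate and centrifuged at 1300g for 20 min to give platelet-poor plasma. Plasma was spiked with compound at 0 to about 150 μM. It was activated 5 min at 37 °C with bovine cephalin (ellagic acid) reagent, and clotting was started with 20 mM CaCl2. Clot time was read on a coagulometer. Concentration doubling APTT was read from a concentration–APTT plot.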

[4] = The compound was evaluated for the dose to double the control plasma APTT value in the human plasma.; type: functional; summary of the method: as §2
Prothrombin [5] = molecular target: T1, Prothrombin; experiment: Inhibitory activity against human thrombin
Prothrombin [6] = molecular target: T1, Prothrombin; experiment: The compound was evaluated for the inhibitory activity against human thrombin.; summary of the method: as §1
Plasminogen = Plasminogen (Homo sapiens, UniProt P00747); experiment: The compound was evaluated for the inhibitory activity against human plasmin
Summary of the method: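 Human plasmin, S-2251 chromogenic substrate, 0.05 M TRIS-HCl pH 8.4. Run like the thrombin assay: DMSO stock (final below 0.5%), initial rate at 405 nm over 30 s, substrate varied across a range. Ki was calculated from Lineweaver-Burk intercepts of control and inhibited curves.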

[7] = The compound was evaluated for the APTT value expressed as multiplies of control and was measured at the termination of the experiment (45 min later) in the rat model of arterial thrombosis at 30.0 dose (mg/kg); type: functional
Summary of the method: (§3)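 Rat arterial thrombosis model with sc dosing 1 h before clamping the dorsal aorta. Blood was taken via carotid cannula into one-tenth volume 3.8% trisodium citrate just before clamping and at termination, 45 min later. APTT was measured on plasma and expressed as a multiple of control, mean ± SEM, n = 5.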

Chymotrypsinogen A = Chymotrypsinogen A (Bos taurus, UniProt P00766); experiment: The compound was evaluated for the inhibitory activity against bovine Chymotrypsinogen
Summary of the method: (§4)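 Chromogenic assay run as for thrombin, with S-2222 (trypsin) or S-2586 (chymotrypsin) as substrate. Enzymes were bovine. Buffer was 0.05 M TRIS-HCl, pH 8.4. Compound stocks were in DMSO (final below 0.5%). Rate was read at 405 nm over 30 s. Ki came from double-reciprocal plots across a range of substrate concentrations.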

Rattus norvegicus [8] = experiment: Percentage inhibition on venous stasis thrombosis in the rat at 1.0 dose (mg/kg); type: functional
Summary of the method: (§5)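 Rat acute venous stasis. The vessel was excised after 10 min and the thrombus weighed. Compound was dosed iv 2 min or sc 1 h before stasis. Result is % inhibition of mean control thrombus weight relative to placebo, mean ± SEM, n = 5.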

Rattus norvegicus [9] = experiment: Percentage inhibition on venous stasis thrombosis in the rat at 3.0 dose (mg/kg); type: functional; summary of the method: as §5
Rattus norvegicus [10] = experiment: Percentage inhibition on the platelet accumulation in the rat model of Arterial thrombosis at 10.0 dose (mg/kg); type: functional
Summary of the method: (§6)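 Rat dorsal aorta injury model. Rats received 111In-labelled platelets 24 h and 125I-fibrinogen 10 min before injury. The aorta was clamped with modified forceps for 1 min, then blood flowed 45 min. The vessel was excised, washed in 5% citrate and gamma-counted, and counts were converted to mg blood equivalents. Dosing was iv 1 min or sc 1 h before clamping. Result is % inhibition versus placebo accumulation, mean ± SEM, n = 5.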

[11] = TThe compound was evaluated for the APTT value expressed as multiplies of control and was measured at the termination of the experiment (45 min later) in the rat model of arterial thrombosis at 10.0d ose (mg/kg); type: functional; summary of the method: as §3
Rattus norvegicus [12] = experiment: Percentage inhibition on venous stasis thrombosis in the rat at 0.1 dose (mg/kg); type: functional; summary of the method: as §5
Rattus norvegicus [13] = experiment: Percentage inhibition on the f fibrinogen accumulation in the rat model of Arterial thrombosis at 10.0 dose (mg/kg); type: functional; summary of the method: as §6
Rattus norvegicus [14] = experiment: Percentage inhibition on the f fibrinogen accumulation in the rat model of Arterial thrombosis at 3.0 dose (mg/kg); type: functional; summary of the method: as §6
Trypsin II = molecular target: T2, Trypsin II (Bos taurus, UniProt Q29463); experiment: The compound was evaluated for the inhibitory activity against bovine trypsin; summary of the method: as §4
T2 sequence (Q29463 whole entry): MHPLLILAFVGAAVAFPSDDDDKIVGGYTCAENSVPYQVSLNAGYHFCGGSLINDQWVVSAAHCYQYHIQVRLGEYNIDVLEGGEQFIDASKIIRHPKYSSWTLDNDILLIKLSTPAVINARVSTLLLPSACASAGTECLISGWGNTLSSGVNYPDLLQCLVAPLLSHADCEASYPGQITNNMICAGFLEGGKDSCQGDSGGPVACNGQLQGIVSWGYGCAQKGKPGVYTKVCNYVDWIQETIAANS

Rattus norvegicus [15] = experiment: Percentage inhibition on the f fibrinogen accumulation in the rat model of Arterial thrombosis at 30.0 dose (mg/kg); type: functional; summary of the method: as §6
Rattus norvegicus [16] = experiment: Percentage inhibition on venous stasis thrombosis in the rat at 0.05 dose (mg/kg); type: functional; summary of the method: as §5
Rattus norvegicus [17] = experiment: Percentage inhibition on venous stasis thrombosis in the rat at 2.0 dose (mg/kg); type: functional; summary of the method: as §5
Rattus norvegicus [18] = experiment: Percentage inhibition on venous stasis thrombosis in the rat at 6.0 dose (mg/kg); type: functional; summary of the method: as §5
Rattus norvegicus [19] = experiment: Percentage inhibition on the platelet accumulation in the rat model of Arterial thrombosis at 0.3 dose (mg/kg); type: functional; summary of the method: as §6
[20] = The compound was evaluated for the APTT value expressed as multiplies of control and was measured at the termination of the experiment (45 min later) in the rat model of arterial thrombosis at 3.0 dose (mg/kg); type: functional; summary of the method: as §3
Rattus norvegicus [21] = experiment: Percentage inhibition on the f fibrinogen accumulation in the rat model of Arterial thrombosis at 2.0 dose (mg/kg); type: functional; summary of the method: as §6
Rattus norvegicus [22] = experiment: Percentage inhibition on the platelet accumulation in the rat model of Arterial thrombosis at 3.0 dose (mg/kg); type: functional; summary of the method: as §6
[23] = The compound was evaluated for the APTT value expressed as multiplies of control and was measured at the termination of the experiment (45 min later) in the rat model of arterial thrombosis at 2.0 dose (mg/kg); type: functional; summary of the method: as §3
Rattus norvegicus [24] = experiment: Percentage inhibition on the platelet accumulation in the rat model of Arterial thrombosis at 30.0 dose (mg/kg); type: functional; summary of the method: as §6
Rattus norvegicus [25] = experiment: Percentage inhibition on the platelet accumulation in the rat model of Arterial thrombosis at 2.0 dose (mg/kg); type: functional; summary of the method: as §6
[26] = TThe compound was evaluated for the APTT value expressed as multiplies of control and was measured at the termination of the experiment (45 min later) in the rat model of arterial thrombosis at 1.0 dose (mg/kg); type: functional; summary of the method: as §3
Rattus norvegicus [27] = experiment: Percentage inhibition on the f fibrinogen accumulation in the rat model of Arterial thrombosis at 1.0 dose (mg/kg); type: functional; summary of the method: as §6

Sequence of Plasminogen (P00747 97-580 limits assumed): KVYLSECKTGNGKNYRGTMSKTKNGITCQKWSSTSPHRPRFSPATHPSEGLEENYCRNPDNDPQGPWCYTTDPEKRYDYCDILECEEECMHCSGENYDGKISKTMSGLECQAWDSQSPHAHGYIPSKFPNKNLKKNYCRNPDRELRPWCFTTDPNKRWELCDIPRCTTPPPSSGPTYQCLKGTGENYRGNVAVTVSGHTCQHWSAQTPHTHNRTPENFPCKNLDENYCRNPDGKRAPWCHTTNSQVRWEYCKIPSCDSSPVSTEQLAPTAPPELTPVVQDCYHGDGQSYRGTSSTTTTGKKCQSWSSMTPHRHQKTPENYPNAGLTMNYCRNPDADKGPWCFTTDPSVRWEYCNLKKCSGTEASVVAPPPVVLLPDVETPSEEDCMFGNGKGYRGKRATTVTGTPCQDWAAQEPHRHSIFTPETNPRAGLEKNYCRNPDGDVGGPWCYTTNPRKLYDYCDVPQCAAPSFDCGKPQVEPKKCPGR
Sequence of Plasminogen (P00747 581-810 limits assumed): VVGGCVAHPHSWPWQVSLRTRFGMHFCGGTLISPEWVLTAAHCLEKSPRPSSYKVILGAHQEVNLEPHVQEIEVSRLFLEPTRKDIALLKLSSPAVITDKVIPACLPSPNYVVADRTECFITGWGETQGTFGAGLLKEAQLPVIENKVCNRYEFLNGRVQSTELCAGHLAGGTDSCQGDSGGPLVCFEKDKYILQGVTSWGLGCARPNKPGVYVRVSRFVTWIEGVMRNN

Ki (Prothrombin [1]): 19 nM | Ki (Prothrombin [2]): 11 nM
Structure (SMILES): CC1CNc2c(cccc2S(=O)(=O)NC(CCCN=C(N)N)C(=O)N2CCC(CCCl)CC2)C1 (stereo not given)
IC200 [3]: 2.7 µM

Ki (Prothrombin [5]): 6 nM
Structure (SMILES): CC1(C)CNc2c(cccc2S(=O)(=O)NC(CCCN=C(N)N)C(=O)N2CCC(CC(F)F)CC2)C1 (stereo not given)
IC200 [4]: 1.5 µM

Ki (Prothrombin [1]): 1980 nM
Structure (SMILES): CC1CNc2c(cccc2S(=O)(=O)NC(CCCN=C(N)N)C(=O)N2CCC(CCCCCCC(=O)O)CC2)C1 (stereo not given)

Ki (Prothrombin [1]): 23 nM
Structure (SMILES): CC1CNc2c(cccc2S(=O)(=O)NC(CCCN=C(N)N)C(=O)N2CCCC[C@H]2CO)C1 (stereo not given in full)

Ki (Prothrombin [1]): 80 nM
Structure (SMILES): CC1CNc2c(cccc2S(=O)(=O)NC(CCCN=C(N)N)C(=O)N2CCC[C@H]2CO)C1 (stereo not given in full)

Ki (Prothrombin [1]): 185 nM
Structure (SMILES): CC1CNc2c(cccc2S(=O)(=O)NC(CCCNC(=N)N)C(=O)N2CCC(CCCO)CC2)C1 (stereo not given)

Ki (Prothrombin [1]): 1350 nM
Structure (SMILES): CC1CNc2c(cccc2S(=O)(=O)NC(CCCNC(=N)N)C(=O)N2CCC[C@@H](CCO)C2)C1 (stereo not given in full)

Ki (Prothrombin [5]): 12.1 nM
Structure (SMILES): CC1(C)CNc2c(cc(Cl)cc2S(=O)(=O)NC(CCCN=C(N)N)C(=O)N2CCC(CC(F)F)CC2)C1 (stereo not given)
IC200 [4]: 6 µM

Ki (Prothrombin [1]): 890 nM
Structure (SMILES): CC1CNc2c(cccc2S(=O)(=O)NC(CCCNC(=N)N)C(=O)N2Cc3ccccc3CC2CO)C1 (stereo not given)

Ki (Prothrombin [6]): 280 nM | Ki (Prothrombin [1]): 310 nM
Structure (SMILES): CC1CNc2c(cccc2S(=O)(=O)NC(CCCN=C(N)N)C(=O)N2CCC(CCC(=O)NCCC(=O)O)CC2)C1 (stereo not given)

Ki (Prothrombin [1]): 56 nM
Structure (SMILES): CC1(C)CNc2c(cc(Cl)cc2S(=O)(=O)NC(CCCN=C(N)N)C(=O)N2CCC(CCOC(=O)C(C)(C)C)CC2)C1 (stereo not given)
IC200 [3]: 8.5 µM

Ki (Prothrombin [1]): 49 nM
Structure (SMILES): CC(C)(c1ccccc1)c1cccc(S(=O)(=O)NC(CCCNC(=N)N)C(=O)N2CCc3ccccc3C2)c1 (stereo not given)

Ki (Prothrombin [1]): 23 nM
Structure (SMILES): CC1CNc2c(cccc2S(=O)(=O)NC(CCCNC(=N)N)C(=O)N2CCc3ccccc3C2)C1 (stereo not given)

Ki (Prothrombin [1]): 18400 nM
Structure (SMILES): CC1CNc2c(cccc2S(=O)(=O)NC(CCCN=C(N)N)C(=O)N2CCC(CCC(=O)O)CC2)C1 (stereo not given)

Ki (Prothrombin [5]): 5.7 nM
Structure (SMILES): CC1(C)CNc2c(cccc2S(=O)(=O)NC(CCCN=C(N)N)C(=O)N2CCC(CCF)CC2)C1 (stereo not given)
IC200 [4]: 2.1 µM

Ki (Prothrombin [1]): 52 nM
Structure (SMILES): CC1CNc2c(cccc2S(=O)(=O)NC(CCCN=C(N)N)C(=O)N2CCC(CCO)CC2)C1 (stereo not given)

Ki (Prothrombin [1]): 980 nM
Structure (SMILES): CC1CNc2c(cccc2S(=O)(=O)NC(CCCN=C(N)N)C(=O)N2CCC(CCOCCCC(=O)O)CC2)C1 (stereo not given)

Ki (Prothrombin [1]): 360 nM
Structure (SMILES): CC1CNc2c(cccc2S(=O)(=O)NC(CCCN=C(N)N)C(=O)N2CCC(CCOC(=O)CC(=O)O)CC2)C1 (stereo not given)

Ki (Plasminogen): 210000 nM | Ki (Chymotrypsinogen A): > 83000 nM | Ki (Trypsin II): 7100 nM
Structure (SMILES): CC1(C)CNc2c(cccc2S(=O)(=O)NC(CCCN=C(N)N)C(=O)N2CCC(CCO)CC2)C1 (stereo not given)
APTT [7]: 2.5 | Inhibition (Rattus norvegicus [8]): 100% and 50% | Inhibition (Rattus norvegicus [9]): 71.7% | Inhibition (Rattus norvegicus [10]): 68.3% | APTT [11]: 1.7 | Inhibition (Rattus norvegicus [12]): 45.1% | Inhibition (Rattus norvegicus [13]): 45.5% | Inhibition (Rattus norvegicus [14]): 28.8% | Inhibition (Rattus norvegicus [15]): 49.9% | Inhibition (Rattus norvegicus [16]): 2.3% | Inhibition (Rattus norvegicus [17]): 79.8% | IC200 [3]: 1.9 µM | Inhibition (Rattus norvegicus [18]): 95.2% | Inhibition (Rattus norvegicus [19]): 58% and 36.4% | APTT [20]: 1.5 and 1.3 | Inhibition (Rattus norvegicus [21]): 3.5% | Inhibition (Rattus norvegicus [22]): 94.4% and 82% and 61.2% | APTT [23]: 1.5 and 1 | Inhibition (Rattus norvegicus [24]): 69.8% | Inhibition (Rattus norvegicus [25]): 38.5% | APTT [26]: 1 | Inhibition (Rattus norvegicus [27]): 24.2%
